# Screens: PubChem BioAssay, The Scripps Research Institute Molecular Screening Center
# NPY-Y2 PAM-ag – human NPY-Y2 potentiation or agonism, primary screen | P49146 | cells expressing NPY-Y2, potentiator/agonist read-out | activation, % at 3.6 µM | 220,000 tested, 0.45% active; in the data active means activation above about 27%;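 further: cells stimulated with NPY near EC25 plus isoproterenol at EC100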
# NPY Y2 blocker – antagonists of human neuropeptide Y receptor Y2 | P49146 | NPY-Y2 expressing cells, antagonist mode | inhibition, % at 2.7 µM | 140,000 tested, 0.99% active; in the data active means inhibition above about 17%
# NPY Y1 blocker – blocks the human neuropeptide Y Y1 receptor | P25929 | 200,000 tested, 1% active | HEK293-CNG Y1 cells, membrane potential fluorescence; NPY at EC95, then isoproterenol | inhibition, % at 3.6 µM;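 active means inhibition above the campaign mean inhibition of all tested compounds plus 3 SD, cut at about 20% in these data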
# Target sequence (P25929 whole entry, looked up): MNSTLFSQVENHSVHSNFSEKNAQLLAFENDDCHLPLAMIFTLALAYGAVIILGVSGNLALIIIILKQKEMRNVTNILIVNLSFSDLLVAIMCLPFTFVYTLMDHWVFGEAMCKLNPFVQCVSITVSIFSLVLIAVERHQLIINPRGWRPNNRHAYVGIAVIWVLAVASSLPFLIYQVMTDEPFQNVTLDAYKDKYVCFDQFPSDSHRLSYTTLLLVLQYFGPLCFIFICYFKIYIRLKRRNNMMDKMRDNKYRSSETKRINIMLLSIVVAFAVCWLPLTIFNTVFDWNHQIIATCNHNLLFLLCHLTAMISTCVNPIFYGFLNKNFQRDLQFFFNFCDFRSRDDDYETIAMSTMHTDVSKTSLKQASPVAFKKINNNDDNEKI
#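 Material: HEK293 Y1/CNG channel cell line | Also added: NPY (25 nM), isoproterenol (1 µM), Ro 20-1724 (25 µM) | Compound: One concentration, 3.6 µM, in 0.4% DMSO | Schedule: 3 h dye uptake, 1 h room-temperature compound, 45 min post-isoproterenol | Signal: Membrane-potential fluorescent dye readout | Read-out: % inhibition of NPY effect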
# NPY1 pot ag – potentiates or activates human NPY-Y1 receptor; activation, % at 3.6 µM; NPY-Y1 expressing cells, potentiator/agonist activation; 220,000 tested, 0.37% active; P25929; in the data active means activation above about 33%, passing the limit was not always enough;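 further: cells stimulated with NPY at EC10 then isoproterenol at EC100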
# S1P4 agonist – agonists of human S1P4 receptor. activation, % at 4.98 µM. S1P4-expressing cell line, agonist reporter assay. O95977. 220,000 tested, 0.35% active. AID 1509; in the data active means activation above about 11%
# S1P4 antagonist – antagonists of human S1P4 receptor | 220,000 tested, 0.26% active | inhibition, % at 4.98 µM | AID 1510 | O95977 | S1P4-expressing cells, antagonist mode, reporter read-out; in the data active means inhibition above about 29%
# S1P4 agonist cf – confirmation of human S1P4 receptor agonists | shares compounds with S1P4 agonist | S1P4 agonist cell-based reporter assay | activation, % at 4.98 µM | 740 tested, 7% active | AID 1523; in the data active means activation above about 12%
# S1P1 ag – counter-screen for S1P4 agonists: agonists of human S1P1; shares compounds with S1P4 agonist; S1P1 agonist cell-based assay, activation; activation, % at 4.98 µM; 740 tested, 4% active; AID 1563; in the data active means activation above about 21%
# Hits are given with their value; 0 = inactive; - = no result shown. Sampled rows, rich in hits. Any-hit rate of the full collection: about 2.4%.
SMILES,NPY-Y2 PAM-ag,NPY Y2 blocker,NPY Y1 blocker,NPY1 pot ag,S1P4 agonist,S1P4 antagonist,S1P4 agonist cf,S1P1 ag
Cc1ccc(CN2CC(C(=O)Nc3cc(S(C)(=O)=O)ccc3Cl)CC2=O)cc1 (configuration not stated),0,0,0,0,0,0,-,-
NS(=O)(=O)c1ccc(N=Nc2c(O)ccc3ccccc23)cc1,0,-,0,0,0,0,-,-
CCCC(=O)Nc1ccc(-c2nc3cc(C)c(C)cc3o2)cc1,0,0,0,0,13,0,0,0
O=C(NNc1c2ccccc2nc2ccccc12)c1ccccc1O,0,0,0,0,0,0,-,-
Cc1cc(NC(=O)CCC(=O)N(CC(=O)NC2CCCC2)Cc2cccs2)no1,0,-,0,0,32.9,0,0,0
CCCSc1nnc(NC(=O)Nc2ccc(F)cc2)s1,0,0,0,0,61,0,0,0
Cc1ccc(-n2c(C)cc(/C=C3\NC(=O)NC3=O)c2C)c(C)c1,0,0,0,0,0,0,-,-
Cc1ccc(C(C(=O)NCc2ccco2)N(C(=O)CNC(=O)c2cccs2)c2c(C)cccc2C)cc1 (configuration not stated),0,0,0,0,80.9,0,0,0
S=c1[nH]nc(C2(c3ccccc3)CCCC2)o1,0,-,-,0,0,0,-,-
O=C(COc1ccccc1[N+](=O)[O-])Nc1ccc(N2CCN(C(=O)c3cccs3)CC2)cc1,0,-,0,0,0,0,-,-
Clc1ccc(/C=C\c2nccc3c2[nH]c2ccccc23)cc1,0,-,0,0,23,0,25,84
Cc1cc(=O)c2cc(C(=O)c3ccccc3)ccc2[nH]1,0,-,-,0,0,0,-,-
O=C(CN1c2ccccc2Sc2ccccc21)NNC(=S)Nc1ccc(Cl)cc1,0,-,-,0,94,0,0,0
COc1cccc(CNC(=O)CCC2CCCN(C(=O)c3csc(C(C)C)n3)C2)c1 (configuration not stated),0,-,0,0,0,0,-,-
COc1cc(NC2=CC(=O)CC(C)(C)C2)cc(OC)c1,0,0,0,0,28,0,0,0
O=C(COC(=O)C1(c2ccc(Cl)cc2)CCCC1)Nc1ncc(C(F)(F)F)cc1Cl,0,0,0,0,29,0,0,0
CN1CCN(C(=O)C(N)Cc2ccccc2)CC1 (configuration not stated),0,-,0,0,18,0,0,0
Cc1cc(C(=O)NN=C2CCCCCC2)c(C)o1,0,-,-,0,0,0,-,-
CSc1nc(N)c(C#N)c(-c2ccc(Cl)cc2)c1C#N,0,0,0,0,11,0,0,0
COc1ccccc1-n1c(SCC(N)=O)nnc1-c1ccccc1,0,0,0,0,0,0,-,-
COc1ccc(CC(=O)Nc2nc3ccccc3[nH]2)cc1,0,-,-,0,0,0,-,-
Cn1cc(C(=O)N/N=C/C2=C(N3CCOCC3)C(=C\c3ccccc3)/CC2)ccc1=O,0,0,0,0,0,0,-,-
Cc1cc(C[n+]2ncsc2N)c2ncccc2c1,0,-,-,0,0,0,-,-
O=[N+]([O-])c1ccc2c(c1)CNc1ccccc1O2,0,-,0,0,33,0,0,0
Cc1ccccc1N=C(NOCc1ccccc1)c1nonc1N,0,0,0,0,0,0,-,-
SMILES,NPY-Y2 PAM-ag,NPY Y2 blocker,NPY Y1 blocker,NPY1 pot ag,S1P4 agonist,S1P4 antagonist,S1P4 agonist cf,S1P1 ag
O=C1CCC(=O)N1CCSC(=S)N1CCSCC1,0,-,-,0,0,0,-,-
NC(=O)C1CCN(C2CC(=O)N(Cc3cccs3)C2=O)CC1 (configuration not stated),0,0,0,0,28,0,0,0
COc1ccc(NC(=O)CSc2nc3ccccc3n2-c2ccccc2)c([N+](=O)[O-])c1,0,0,0,0,44.5,0,0,0
COC(=O)c1nc(N)sc1-c1ccc(Cl)c(Cl)c1,0,-,-,0,0,0,-,-
COc1ccc(OC)c(NC(=O)c2ccccc2N(Cc2ccccc2)S(C)(=O)=O)c1,0,-,0,0,58,0,0,0
O=C(NNc1c2ccccc2nc2ccccc12)C12CC3CC(CC(C3)C1)C2,0,-,-,0,13.0,0,0,0
S=C1CCC(c2ccc(Br)cc2)=NN1c1ccccc1,0,-,-,0,0,0,-,-
CCN(CC)C(=O)Cn1cc(C(=O)C(=O)NCc2ccco2)c2ccccc21,0,-,0,0,13,0,0,0
